The record followed here is ChEMBL document CHEMBL1142124, “Antimicrobial prenylated anthracene derivatives from the leaves of Harungana madagascariensis” (2007).

Active and inactive are the calls of the source. No cut-off for these calls is given here.

Experiment [1] deals with Microbotryum violaceum. Briefly: Antimicrobial activity against Micobotryum violaceum at 5 ug/uL by agar diffusion assay. It counts as functional. The method, boiled down:
(§1)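 Filter-disk agar diffusion. 50 µL of test solution is applied to a sterile 9 mm disk, and the disk is air-dried. Disks sit on an agar medium suited to each organism, and the plate is sprayed with a suspension of that organism. Incubation is at 28 °C overnight. The radius of the inhibition zone is read in mm.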
(Agar diffusion results depend on both activity and mobility in agar.)

The test system of experiment [2] is Priestia megaterium. Briefly: Antibacterial activity against Bacillus megaterium at 5 ug/uL by agar diffusion assay. It counts as functional. The method, boiled down:
as §1

In experiment [3] the test system is Microbotryum violaceum. Kind of experiment: Antimicrobial activity against Micobotryum violaceum at 1 ug/uL by agar diffusion assay. It counts as functional, organism-based. The method, boiled down: as §1
The test system of experiment [4] is [Chlorella] fusca. Briefly: Antimicrobial activity against Chlorella fusca at 1 ug/uL by agar diffusion assay. It counts as functional, organism-based. Particulars: Scenedesmus fuscus. The method, boiled down:
as §1

The test system of experiment [5] is [Chlorella] fusca. Briefly: Antimicrobial activity against Chlorella fusca at 5 ug/uL by agar diffusion assay. Particulars: for Activity: Scenedesmus fuscus. It counts as functional, Scenedesmus fuscus. The method, boiled down:
as §1

Experiment [6] relates to Priestia megaterium. Briefly: Antibacterial activity against Bacillus megaterium at 1 ug/uL by agar diffusion assay. It counts as functional. In short, it runs like this: as §1

`O=c1c2cc(O)ccc2oc2cccc(O)c12`: the “inhibition zone (IZ)” value was determined as 12 mm in the experiment with Microbotryum violaceum [1], 12 mm in the experiment with Priestia megaterium [2], 10 mm in experiment [Chlorella] fusca [5] and 9 mm with Priestia megaterium [6]. Also, the result (in the experiment with Microbotryum violaceum [3]; in experiment [Chlorella] fusca [4]) was inactive.
Regarding `COC1c2c(CC=C(C)C)c(C)cc(O)c2C(=O)c2c(O)cc3c(c21)CC(C(C)(C)O)O3` (stereo not given) [KENGANTHRANOL C], the outcome (in the experiment with Microbotryum violaceum [1]; in the experiment on Microbotryum violaceum [3]; in experiment [Chlorella] fusca [4]; in experiment [Chlorella] fusca [5]) was inactive. The “inhibition zone (IZ)” value in the experiment with Priestia megaterium [2] was found to be 10 mm; in the experiment on Priestia megaterium [6] it was 6 mm.
In the case of `CC(C)=CCc1c(C)c(CC=C(C)C)c2c(c1O)C(=O)c1c(O)cc(O)c(CC=C(C)C)c1C2`, the outcome (in the experiment with Microbotryum violaceum [1]; with Priestia megaterium [2]; in the experiment with Microbotryum violaceum [3]; in experiment [Chlorella] fusca [4]; in experiment [Chlorella] fusca [5]; in the experiment with Priestia megaterium [6]) was inactive.
In the case of `CC(C)=CCc1c(C)c2c3c(c1O)C(=O)c1c(O)cc4c(c1[C@]31O[C@H](C2)C(C)(C)O1)C=CC(C)(C)O4`, the outcome (in the experiment with Microbotryum violaceum [1]; in the experiment on Priestia megaterium [2]; in the experiment with Microbotryum violaceum [3]; in experiment [Chlorella] fusca [4]; in experiment [Chlorella] fusca [5]; in the experiment with Priestia megaterium [6]) was inactive.
For the compound `CC(C)=CCc1c(C)cc(O)c2c(O)c3c(cc12)[C@]1(CC=C(C)C)C[C@H](O)C(C)(C)[C@@H](C3=O)C1=O` [HARUNMADAGASCARIN D], the outcome (in the experiment with Microbotryum violaceum [1]; with Microbotryum violaceum [3]; in experiment [Chlorella] fusca [4]; in experiment [Chlorella] fusca [5]; with Priestia megaterium [6]) was inactive. For the same compound, the “inhibition zone (IZ)” value in the experiment on Priestia megaterium [2] came to 10 mm.
